Laboratory results taken from ChEMBL document CHEMBL1138326, “Structure-based design, synthesis, and biological evaluation of indomethacin derivatives as cyclooxygenase-2 inhibiting nitric oxide donors” (J Med Chem, 2007).
Activity calls are given as the source filed them. The rule behind the calls is not given here.

Assays:
Rattus norvegicus [1] = assay: Toxicity in Sprague-Dawley rat assessed as reduction of gastric lesion score at 45 umol/kg, po; type: organism-based, Stomach; parameters: scale not given: the % may be the effect or the level left; settings: in vivo
In short: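 Rats fasted 18 h; compound homogenized in 0.5% methocel and gavaged at 1 mL/kg. Killed 3 h after dosing. Stomach opened along the greater curvature and photographed. Hemorrhagic lesion lengths scored blind and summed as the total lesion score. Means ± SEM, 4–12 animals; ANOVA with Dunnett's test.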

[2] = molecular target: T1, Prostaglandin G/H synthase 1 (Homo sapiens, UniProt P23219); assay: Inhibition of COX1 in human whole blood assessed as effect on A23187-induced thromboxane B2 production; type: tissue-based
Rattus norvegicus [3] = assay: Antiinflammatory activity against intrapouch dosed Sprague-Dawley rat carrageenan air-pouch model assessed as reduction of prostaglandin E2 at 45 umol/kg; type: functional; parameters: scale not given: the % may be the effect or the level left
In short: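 Air pouch made with 20 mL sterile air sc on day -6 and 10 mL more on day -3; rats fasted 18 h. Compound in 0.5% methocel injected into the pouch 1 h before carrageenan (1 mL of 1.0% in saline). After 4 h, exudate recovered with PBS/heparin and assayed for PGE2 by enzyme immunoassay.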

Rattus norvegicus [4] = assay: Antiinflammatory activity against Sprague-Dawley rat carrageenan air-pouch model assessed as reduction of prostaglandin E2 at 45 umol/kg, po; type: functional; parameters: scale not given: the % may be the effect or the level left
In short: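 Air pouches raised by sc injection of 20 mL sterile air (day -6) plus 10 mL on day -3; rats fasted 18 h. Compound suspended in 0.5% methocel given orally 1 h before intrapouch carrageenan (1 mL of 1.0% in saline). Exudate collected 4 h later after PBS/heparin lavage; PGE2 by enzyme immunoassay. Means ± SEM, n = 6–22; ANOVA with Dunnett's test vs vehicle.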

[5] = molecular target: T2, Prostaglandin G/H synthase 2 (Homo sapiens) (UniProt P35354); assay: Inhibition of COX2 in human whole blood assessed as effect on LPS-induced thromboxane B2 production at 30 uM relative to control; values are per cent of control
T2 sequence (whole entry): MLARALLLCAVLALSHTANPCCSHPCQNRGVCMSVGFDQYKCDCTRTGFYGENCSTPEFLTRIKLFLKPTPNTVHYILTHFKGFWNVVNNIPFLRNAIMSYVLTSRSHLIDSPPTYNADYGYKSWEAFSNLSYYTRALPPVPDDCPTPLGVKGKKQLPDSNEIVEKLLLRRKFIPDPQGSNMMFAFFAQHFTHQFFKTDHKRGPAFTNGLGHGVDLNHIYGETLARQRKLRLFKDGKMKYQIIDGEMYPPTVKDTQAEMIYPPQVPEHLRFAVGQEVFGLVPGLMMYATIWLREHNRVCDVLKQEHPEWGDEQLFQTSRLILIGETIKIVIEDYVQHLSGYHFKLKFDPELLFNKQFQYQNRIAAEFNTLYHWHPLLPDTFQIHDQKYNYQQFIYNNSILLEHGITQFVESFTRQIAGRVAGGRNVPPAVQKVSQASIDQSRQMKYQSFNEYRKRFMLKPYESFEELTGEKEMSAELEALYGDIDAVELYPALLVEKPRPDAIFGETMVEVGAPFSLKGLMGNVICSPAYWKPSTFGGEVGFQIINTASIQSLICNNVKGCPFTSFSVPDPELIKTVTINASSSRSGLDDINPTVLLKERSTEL

[6] = molecular target: T1, Prostaglandin G/H synthase 1; assay: Inhibition of COX1 in human whole blood assessed as effect on A23187-induced thromboxane B2 production at 3 uM relative to control; values are per cent of control
[7] = molecular target: T1, Prostaglandin G/H synthase 1; assay: Inhibition of COX1 in human whole blood assessed as effect on A23187-induced thromboxane B2 production at 1 uM relative to control; values are per cent of control
[8] = molecular target: T1, Prostaglandin G/H synthase 1; assay: Inhibition of COX1 in human whole blood assessed as effect on A23187-induced thromboxane B2 production at 30 uM relative to control; values are per cent of control
[9] = molecular target: T1, Prostaglandin G/H synthase 1; assay: Inhibition of COX1 in human whole blood assessed as effect on A23187-induced thromboxane B2 production at 10 uM relative to control; values are per cent of control
[10] = molecular target: T1, Prostaglandin G/H synthase 1; assay: Inhibition of COX1 in human whole blood assessed as effect on A23187-induced thromboxane B2 production at 100 uM relative to control; values are per cent of control
[11] = molecular target: T2, Prostaglandin G/H synthase 2 (Homo sapiens); assay: Inhibition of COX2 in human whole blood assessed as effect on LPS-induced thromboxane B2 production at 100 uM relative to control; values are per cent of control
Rattus norvegicus [12] = assay: Gastric sparing effect in Sprague-Dawley rat assessed as reduction of aspirin-induced gastric damage at 45 umol/kg, po; type: ADME, organism-based, Stomach; parameters: scale not given: the % may be the effect or the level left; settings: in vivo
In short: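 Aspirin (25 mg/kg, in 1.0% methocel) gavaged at 1.0 mL/kg; test compound in 0.5% methocel gavaged 2 min later. Rats killed after 3 h and stomachs scored as summed hemorrhagic lesion lengths. Six groups, 3–11 rats each; ANOVA with Newman-Keuls test.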

Homo sapiens = species on record: Homo sapiens; assay: Selectivity for human COX2 over human COX1
Rattus norvegicus [13] = assay: Increase in nitrite plus nitrate levels in Sprague-Dawley rat at 45 umol/kg, po; type: functional, organism-based
In short: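 Plasma taken by cardiac puncture 4 h after oral dosing (0.5% methylcellulose vehicle), at the end of the air-pouch experiment. Total NOx (nitrite plus nitrate) measured with a fluorometric kit. Means ± SEM, n = 3; ANOVA with Dunnett's test vs vehicle.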

T1 sequence (P23219 whole entry): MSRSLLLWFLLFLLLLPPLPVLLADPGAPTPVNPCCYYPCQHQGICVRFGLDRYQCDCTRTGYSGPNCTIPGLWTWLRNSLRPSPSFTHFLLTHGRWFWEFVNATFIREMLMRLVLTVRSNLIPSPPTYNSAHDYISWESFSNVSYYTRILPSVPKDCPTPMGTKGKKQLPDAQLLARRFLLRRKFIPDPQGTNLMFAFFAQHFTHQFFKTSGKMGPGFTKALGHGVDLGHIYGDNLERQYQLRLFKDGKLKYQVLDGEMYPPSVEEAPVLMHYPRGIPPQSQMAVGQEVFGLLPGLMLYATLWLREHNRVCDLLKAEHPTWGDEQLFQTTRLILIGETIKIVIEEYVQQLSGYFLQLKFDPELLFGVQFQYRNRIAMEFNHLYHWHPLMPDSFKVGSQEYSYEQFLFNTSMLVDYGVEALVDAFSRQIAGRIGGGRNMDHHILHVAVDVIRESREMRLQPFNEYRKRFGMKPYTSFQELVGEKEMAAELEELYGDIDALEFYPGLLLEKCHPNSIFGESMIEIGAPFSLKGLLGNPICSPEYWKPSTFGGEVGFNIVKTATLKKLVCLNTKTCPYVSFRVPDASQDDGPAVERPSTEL

Row | Compound | Activity (Rattus norvegicus [1]) [%] | IC50 [2] [µM] | Activity (Rattus norvegicus [3]) [%] | Activity (Rattus norvegicus [4]) [%] | residual activity [5] [%] | residual activity [6] [%] | residual activity [7] [%] | residual activity [8] [%] | residual activity [9] [%] | residual activity [10] [%] | residual activity [11] [%] | Activity (Rattus norvegicus [12]) [%] | Ratio IC50 (Homo sapiens) | Activity (Rattus norvegicus [13])
1 | COc1ccc2c(c1)c(CC(=O)NCCCO)c(C)n2C(=O)c1ccc(Cl)cc1 | 98 | 3.3 | 97 | 85 | 0 | 46 | 91 | 11 | 37 | 6 |  |  |  | 
2 | COc1cc2c(CC(=O)NCCCO[N+](=O)[O-])c(C)n(C(=O)c3ccc(Cl)cc3)c2cc1Cl |  | 15.9 |  |  | 3 | 72 | 98 | 41 | 70 | 13 | 0 |  |  | 
3 | COc1ccc2c(c1)c(CC(=O)NCCCO[N+](=O)[O-])c(C)n2C(=O)c1ccc(Cl)cc1 | 98 | 6 | 99 | 71 | 1 | 65 | 77 | 7 | 31 | 0 |  | 85 | 5 | Active
